Test results reported in ChEMBL document CHEMBL3867451, “Phenolic Metabolites of Dalea ornata Affect Both Survival and Motility of the Human Pathogenic Hookworm Ancylostoma ceylanicum” (J Nat Prod, 2016).

Key:
[1] = system: Ancylostoma ceylanicum; experiment: Anthelmintic activity against Ancylostoma ceylanicum isolated from infected Syrian hamster feces assessed as survival rate at 25 ug/ml measured on day 1 relative to control; format: functional; settings: 24 h
[2] = system: Ancylostoma ceylanicum; experiment: Anthelmintic activity against Ancylostoma ceylanicum isolated from infected Syrian hamster feces assessed as survival rate at 25 ug/ml measured on day 2 relative to control; format: functional; settings: 48 h
[3] = system: Ancylostoma ceylanicum; experiment: Anthelmintic activity against Ancylostoma ceylanicum isolated from infected Syrian hamster feces assessed as survival rate at 25 ug/ml measured on day 3 relative to control; format: functional; settings: 72 h
[4] = system: Ancylostoma ceylanicum; experiment: Anthelmintic activity against Ancylostoma ceylanicum isolated from infected Syrian hamster feces assessed as survival rate at 25 ug/ml measured on day 4 relative to control; format: functional; settings: 96 h
[5] = system: Ancylostoma ceylanicum; experiment: Anthelmintic activity against Ancylostoma ceylanicum isolated from infected Syrian hamster feces assessed as survival rate at 25 ug/ml measured on day 5 (reference value: >95%); format: functional; settings: 120 h
[6] = Effect on Syrian hamster splenocytes proliferation assessed as stimulation index by BrdU-incorporation based colorimetric analysis; format: ADME, cell-based, Mesocricetus auratus; settings: splenocyte
Outline: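 Hamster spleens dissociated through strainers, red cells lysed, cells washed in RPMI. Plated in triplicate at 10⁵ cells per well with several doses of compound. 1% DMSO served as negative control, concanavalin A as positive control. Proliferation read by colorimetric BrdU incorporation. Index is mean OD450 of compound wells divided by mean OD450 of medium plus 1% DMSO wells, with 1 meaning no effect.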

[7] = system: Ancylostoma ceylanicum; experiment: Anthelmintic activity against Ancylostoma ceylanicum isolated from infected Syrian hamster feces assessed as motility at 25 ug/ml measured on day 5; format: functional
Outline: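 Adult worms from hamster intestine washed in RPMI with fungizone (25 μg/mL) and 20× pen/strep, held overnight at 37 °C, 5% CO2 in that medium plus 50% FBS. Compound added from DMSO stock to 1% DMSO final; 1% DMSO negative control. Motility scored on a 0–3 scale, worms stimulated by microscope light and heat and gentle manipulation.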

[8] = Toxicity in po dosed rat; format: organism-based; settings: in vivo
[9] = system: Ancylostoma ceylanicum; experiment: Anthelmintic activity against Ancylostoma ceylanicum isolated from infected Syrian hamster feces assessed as mortality at 10 ug/ml measured on day 3 relative to control; format: functional; settings: 72 h

## C=CC(C)(C)c1cc([C@@H]2CC(=O)c3c(O)cc(O)c(CC=C(C)C)c3O2)c(O)cc1O
[1]
  survival at 25 µg/mL: 100%
[2]
  survival at 25 µg/mL: 100%
[3]
  survival at 25 µg/mL: 100%
[4]
  survival at 25 µg/mL: 100%
[5]
  survival at 25 µg/mL: 100%
[6]
  Ratio: 0.8 to 1

## C=CC(C)(C)c1cc([C@@H]2CC(=O)c3ccc(O)c(CC=C(C)C)c3O2)c(O)cc1O
[1]
  survival at 25 µg/mL: 100%
[2]
  survival at 25 µg/mL: 100%
[3]
  survival at 25 µg/mL: 100%
[4]
  survival at 25 µg/mL: 97%
[5]
  survival at 25 µg/mL: 90%
[6]
  Ratio: 0.8 to 1

## CC(C)=CCc1c(O)c(O)cc2c1O[C@H](c1ccc(O)cc1)CC2=O
[1]
  survival at 25 µg/mL: 100%
[2]
  survival at 25 µg/mL: 97%
[3]
  survival at 25 µg/mL: 90%
[4]
  survival at 25 µg/mL: 83%
[5]
  survival at 25 µg/mL: 83%
[6]
  Ratio: 0.8

## CC(C)=CCC/C(C)=C/Cc1c(O)ccc2c1O[C@H](c1ccc(O)cc1O)CC2=O
[1]
  survival at 25 µg/mL: 100%
[2]
  survival at 25 µg/mL: 100%
[3]
  survival at 25 µg/mL: 100%
[4]
  survival at 25 µg/mL: 100%
[5]
  survival at 25 µg/mL: 93%
[6]
  Ratio: 0.8 to 1

## COc1ccc2c(c1)O[C@@H]1c3ccc(O)cc3OC[C@H]21
[1]
  survival at 25 µg/mL: 100%
[2]
  survival at 25 µg/mL: 100%
[3]
  survival at 25 µg/mL: 100%
[4]
  survival at 25 µg/mL: 100%
[5]
  survival at 25 µg/mL: 100%
[6]
  Ratio: 0.8 to 1

## CC(C)=CCc1c(O)ccc2c1O[C@H](c1ccc(O)cc1O)CC2=O
[1]
  survival at 25 µg/mL: 100%
[2]
  survival at 25 µg/mL: 100%
[3]
  survival at 25 µg/mL: 90%
[4]
  survival at 25 µg/mL: 80%
[5]
  survival at 25 µg/mL: 80%
[6]
  Ratio: 0.8 to 1

## Oc1ccc2c(c1)OC[C@@H]1c3cc4c(cc3O[C@H]21)OCO4 [(+)-MAACKIAIN]
[7]
  Activity: 80%
[1]
  survival at 25 µg/mL: 100%
[2]
  survival at 25 µg/mL: 93%
[3]
  survival at 25 µg/mL: 83%
[4]
  survival at 25 µg/mL: 80%
[5]
  survival at 25 µg/mL: 73%
[6]
  Ratio: 1

## COc1cc2c(cc1OC)[C@@H]1C(=O)c3ccc4c(c3O[C@@H]1CO2)C=CC(C)(C)O4 [DEGUELIN]
[1]
  survival at 25 µg/mL: 100%
[2]
  survival at 25 µg/mL: 50%
[3]
  survival at 25 µg/mL: 40%
[4]
  survival at 25 µg/mL: 0%
[5]
  survival at 25 µg/mL: 0%
[6]
  Ratio: 0.8 to 1

## CC(C)=CCc1c(O)cc(O)c2c1O[C@H](c1ccc(O)cc1O)CC2=O [LEACHIANONE G]
[1]
  survival at 25 µg/mL: 100%
[2]
  survival at 25 µg/mL: 97%
[3]
  survival at 25 µg/mL: 93%
[4]
  survival at 25 µg/mL: 93%
[5]
  survival at 25 µg/mL: 87%
[6]
  Ratio: 0.8 to 1

## C=C(C)[C@H]1Cc2c(ccc3c2O[C@@H]2COc4cc(OC)c(OC)cc4[C@@H]2C3=O)O1 [ROTENONE]
[8]
  LD50: 132 to 1500 mg/kg

## COc1cc2c(cc1OC)[C@]1(O)C(=O)c3ccc4c(c3O[C@@H]1CO2)C=CC(C)(C)O4 [TEPHROSIN]
[9]
  mortality at 10 µg/mL: 100%
[1]
  survival at 25 µg/mL: 77%
[2]
  survival at 25 µg/mL: 3%
[3]
  survival at 25 µg/mL: 0%
[4]
  survival at 25 µg/mL: 0%
[5]
  survival at 25 µg/mL: 0%
[6]
  Ratio: 0.8 to 1
